From article PMC7523912 (ACS applied bio materials, 2019)
*: point of attachment. Palmitoyl = CCCCCCCCCCCCCCCC(=O)*

Legend:
[1] = tested on: PDGF-BB mediated proliferation of normal human lung fibroblasts (NHLF); assay: Inhibition of PDGF-BB mediated proliferation assay; assay type: cell-based; settings: PDGF-BB only samples, CyQuant
Outline: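 NHLF at passage 3–4 were grown in DMEM with 10% FBS and 1% penicillin/streptomycin. Cells were seeded at 10,000/well, recovered overnight, then starved 6 h in 0.5% FBS. PDGF-BB was given as 1:2 serial dilutions from 100 to 1.56 ng/mL, alone or with 500 nM free aptamer, 100 μM diluent PA, or apt-PAN (500 nM aptamer-PA, 100 μM total PA). CyQuant Direct was read at 24 and 48 h, normalised to growth-factor-only wells, with three independent experiments, mean ± SD.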

[2] = no reference or method printed; cited from earlier work
[3] = target: platelet-derived growth factor-BB (UniProt P01127 82-190); assay: BLI
platelet-derived growth factor-BB, sequence (P01127 82-190): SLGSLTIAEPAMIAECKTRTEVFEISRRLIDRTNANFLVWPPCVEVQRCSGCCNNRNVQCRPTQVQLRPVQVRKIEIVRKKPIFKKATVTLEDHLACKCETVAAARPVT

Row | Molecule | increase in total DNA, after 48 hours [1] | isoelectric point [2] | koff [3] [s⁻¹] | kon [3] [M⁻¹ s⁻¹]
1 | PDGF-BB: Platelet derived growth factor-BB | more than two-fold | 9.8 |  | 
2 | Palmitoyl-VVVAAAEEE-NH2 [diluent peptide amphiphile (palmitoyl-V3A3E3), as self-assembled nanofibers] |  |  | 0.000498 | 1080
